Laboratory results: the EternaBench riboswitch data

Test system: MS2 coat protein
Test: apparent Kd, MS2 coat protein; higher = weaker binding; RNA-MaP array; FMN 200 µM where present
Outline: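 The titrant was SNAP-549-labelled MS2 coat protein, run from 0.7 or 1.5 nM in doubling steps to 3 µM. It was applied to designs transcribed by stalled E. coli RNA polymerase on Illumina sequencing-chip clusters, without ligand first and then with constant ligand, in 100 mM Tris-HCl pH 7.5, 80 mM KCl, 4 mM MgCl2, BSA, DTT, yeast tRNA and Tween-20. The apparent Kd is the median of filtered per-cluster binding-curve fits, with green signal normalised to red-channel RNA signal and control-cluster median Fmax.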

[1] = designed as: OFF switch for flavin mononucleotide, no ligand
[2] = ligand present: flavin mononucleotide, designed as: OFF switch for flavin mononucleotide
[3] = designed as: ON switch for flavin mononucleotide, no ligand
[4] = ligand present: flavin mononucleotide, designed as: ON switch for flavin mononucleotide

Row | Sequence | apparent Kd [1] [nM] | apparent Kd [2] [nM] | apparent Kd [3] [nM] | apparent Kd [4] [nM]
1 | AAUUAUUUACAGAAGGAGUAUGAUAAUGUUUUACUAGGAUAUGUAUACAUGAGGAUCACCCAUGUUAUUGUAGGUUUUUUAUGU | 12.7 | 9.65 |  | 
2 | GGGUACAUCGGAGGAUAUCAUGUAAAUACAUGAGGAUCACCCAUGUCGAUGGAGACGUCGGAGAUUGAGAAGGCCGAUGUACCG |  |  | 91 | 7.8
3 | AUCUUUAAGAUAGGAUAUAGUAUGAUGGUUUAAUUAGAAGGAUCUCACAUGAGGAUCACCCAUGUAAUAGGAUUACCCAUGUAU | 46.1 | 31.7 |  | 
4 | AGAAACUACGAGAAGGACAUGUGGUCCAAAACAAACAUGAGGAUCACCCAUGUAGGAUAUCGUAGUUUCAGGAUCGUGAGAUCA | 284 | 61.8 |  | 
5 | GCUAGUGCAGGAUAUGCGUGGGAUGUUAUCCAUUUUCAUCUACAUGAGGAUCACCCAUGUAGAAGGGCACCCUU | 29.3 | 110 |  | 
6 | UUUCUCUGUGUGAGGAUAUACUUGUUUGGGUUUUUGUAGAAGGCACAUGAGGAUCACCCAUGUAUUUUGUCGUG | 34.4 | 55.6 |  | 
7 | UGUCGGAGCAGAGGAUAUUACAUGAGGAUCACCCAUGUACGAACCAAUAGCUGGAAACAGCAAUGUAAGAAGGCUGCUCCGACA | 11.3 | 79 |  | 
8 | AAGACUAGAGGAUAUACAUGAGGAUCACCCAUGUAACUGUCAGGUGACUGACGGAAAUGUAGAAGGCUAGUCAA | 16.2 | 37.9 |  | 
9 | CGAUGACAAAGUCAUCGAUAACGAACAUGAGGAUCACCCAUGUAGGAUAUGCUACUCAAAGAGUAGCAGAAGGACAUGUGCCUU | 34.2 | 284 |  | 
10 | GGCGGCGCGGGCCACCGCAGGACCAGAAGGACAUGAGGAUCACCCAUGUAGCAGAACAGGGCGGUGUAGGAUAUGGCAGGCUCG | 24.9 | 45.8 |  | 
11 | AUCUCAGGACGAGGAUAUCAAUACAUGAGGAUCACCCAUGUAUGAUUACUGUGAUCCUCUAAGGCUGAGAAGGCGUCCCAAUUA | 20.4 | 8.37 |  | 
12 | GUGCAAUGAGGAUAUACGUAGGUGAAAAUCUGUGUGCUCCUACAUGAGGAUCACCCAUGUAGAAGGCAUGUCAC | 17.1 | 28.2 |  | 
13 | UGGUUCAUGGGAGGAUAUGGGAUGAUAACAUGAGGAUCACCCAUGUUAAAGAUGCCGAGAGGCAACUAGAAGGCCCAUGAACCU |  |  | 268 | 61.7
14 | ACGGAGACACAAAUGUUCCACGGUGCAGAAGGGUCCCUCACAUGAGGAUCACCCAUGUAACUCGGACAGGAUAUGCUCCUGGGA |  |  | 135 | 9.78
15 | CGACACCGGGAGAAGGCCAGACGCCGGCGCCCAAUACAACUGAGCUUAUGGAGGAUAUCCCGACAUGAGGAUCACCCAUGUAUC |  |  | 35.5 | 10.8
16 | AACUGACAUGAGGAUCACCCAUGUCAGGAUAUGAUAUGUAAAAAAUAAAAAAUACUUAUCAGAAGGGACAUGGA | 22.7 | 41.3 |  | 
17 | GUACUACCCACAGAUAACUUAGCCAGAAGGGUCUACAUGAGGAUCACCCAUGUGGUCCAAAGUGGACAGGAUAUGGAAACGGUU | 139 | 12.2 |  | 
18 | AACAGUACAGGAUAUACAUGAGGAUCACCCAUGUGAGAAUUAUGUGGCGUACCACAAAGUAGAAGGGUACUGGA | 81.7 | 308 |  | 
19 | CAGAACGUCUGAUGAGACCCGCGGCAGGAUAUGCCUGACGUGGACAUGAGGAUCACCCAUGUAAGGCAGAAGGGCCGUUCAGUG | 23 | 95.5 |  | 
20 | ACGUGACGGUGCGCGAGCGGACGGAGAAGGCAGACAUGAGGAUCACCCAUGUGAGCCUGCUAUUCUGAGGAUAUCCGUCCACAC | 30.4 | 167 |  | 
21 | ACGAGUAAAGCAGGAUAUCUAUUGUCUCUGUAACAUGAGGAUCACCCAUGUAGAGAAGGGCUUAGUCAUACACUUCGAAGUUGC | 9.78 | 9.77 |  | 
22 | AUGAGGUCAGGAUAUGCAUGGCGGGACUUGCGUCGUGGCGUGGAGAAGGGACAUGAGGAUCACCCAUGUGGAGU | 91.4 | 50.5 |  | 
23 | AUUUACAAGUAAGGAUAUCGGGUAUAGUUAACUCGAGAAGGUACAUGAGGAUCACCCAUGUAGUAGAUACAUAGAACUGUUUUG | 13.6 | 12.7 |  | 
24 | GAAAUACAUGAGGAUCACCCAUGUGAGGAUAUGCUAUGGAAAUAAAAAAUAAAACAUAGCAGAAGGUACAAAAG | 71.5 | 106 |  | 
25 | CGAUAUUAUGCAGGAUAUCUCCCUUGAAUGUGGAGAGAAGGGCAUAGGGAGACAUAAGCCUUAUUACAUGAGGAUCACCCAUGU | 10.3 | 9.31 |  | 
26 | CGUUGAUAAUAUCUUCACAUGAGGAUCACCCAUGUCGCUCGACAGGAUAUAUUUGAUUUGUUUAAGUAGAAGGGUCGCAGAUGC |  |  | 157 | 130
27 | GAAGUUAGAGGAUAUACAUGAGGAUCACCCAUGUGUGAAGUUAACUUUGUAUAUUAAUGUAGAAGGCUAACUUC | 42.5 | 118 |  | 
28 | AAAGAACUAGGAUAUACAUGAGGAUCACCCAUGUGCAGCUUAACGGCUCACACCUUAUGUAGAAGGAGUGACCG | 16 | 19.3 |  | 

Row | Sequence | apparent Kd [1] [nM] | apparent Kd [2] [nM] | apparent Kd [3] [nM] | apparent Kd [4] [nM]
29 | UGUCGGAGCAGAGGAUAUUACAUGAGGAUCACCCAUGUAUGAACCAAUAGCUGGAAACAGCAAUGUAAGAAGGCUGCUCCGACC | 12 | 153 |  | 
30 | AAUGAAUAUAAAUUGUAUUUGUCGUAGGAUAUGGGUGACAUGAGGAUCACCCAUGUUGCAGACGACCAGAAGGGCGGCGGAUAU |  |  | 18 | 18.2
31 | GAAUACACCCGACGGGUGUCCGGCAAGGAUAUGAUGAGGGCGAUGCUACAUGAGGAUCACCCAUGUCAGAAGGUGCCCUCCAGG | 6.59 | 7.19 |  | 
32 | ACGAAGACACAAAUGUUCCACGGUGCAGAAGGGUCCCUCACAUGAGGAUCACCCAUGUAACUCGGACAGGAUAUGCUCUUGGGA |  |  | 47.4 | 5.86
33 | ACAUGACAUGAGGAUCACCCAUGUCGAUAAAAGCAAGGAUAUGGGCCCGAGUCGUUCGGACCAGAAGGUGCGUCUC |  |  | 23.6 | 18
34 | CAUUAAUUCAUUAUAGUUAUUAUACAGGAUAUGUUACAUGAGGAUCACCCAUGUAUUCAUGGUAAACAGAAGGGUAAUUCUAGU | 20.1 | 19.7 |  | 
35 | UUCGUGCAGCUUUGCUGUACGCGUACAUGAGGAUCACCCAUGUAGGAUAUGGUACGCUUUGCGUGCUAGAAGGAUAUGGAGAGC | 15.7 | 16.3 |  | 
36 | AGAUCAUCAGGAUAUACAUGGGUGAAAAAAGUAUAUCCACUACAUGAGGAUCACCCAUGUAGAAGGGAUGAUCA | 17.3 | 15.1 |  | 
37 | GCAGGGUAUGAGAAGGCAUAAUUUAUCUUACCACAUGUUUACAUGAGGAUCACCCAUGUUUCCAAUGAGGAUAUCAUACCGUGC | 10.9 | 9.89 |  | 
38 | GGCGUGUUAGGAUAUCGCGGCGGCGGCGUUUGUUGUUGUUGUGAGAAGGAACAUGAGGAUCACCCAUGUGCGCC | 18.4 | 27.4 |  | 
39 | AUCAGCUCGUCAGGAUAUAUGUCACUGCUUCGGCAGUGUGGUAAGAUUACAUGAGGAUCACCCAUGUAGAAGGGACGAGCUGAU | 6.12 | 6.9 |  | 
40 | AAAAGGCAUCGUGACAUGAGGAUCACCCAUGUGAUUUGCUCACAGGAUAUCAUGCUCACGGAGCCUGAGAAGGGUGAAAGCUAA |  |  | 28.7 | 54.7
41 | UGUGAGUUGAUCUUAGAUCGGAGUACAUGAGGAUCACCCAUGUAGGAUAUUCAAAGACGCAGAUAGAAGAAGGACAUAGGUUUC | 15.1 | 13.8 |  | 
42 | CGCAACAUACAGAAGGAGUUAUUGAGAGGUUUACUAGGAUAUGUUCACAUGAGGAUCACCCAUGUCGUUUGGUUUUUUGUUGCG | 18.4 | 11.2 |  | 
43 | GAUACGUCAGGAUAUCUGAUGUCUAACUUCGGUUAGACAUCAGAGAAGGGACAUGAGGAUCACCCAUGUAUCAG | 50.4 | 61.1 |  | 
44 | CACGUACAUGAGGAUCACCCAUGUUAGGAUAUGUUUACCGGAAGGCAUUCUUGGGUAAACAGAAGGGACGAAAC | 22.5 | 31.8 |  | 
45 | CUCAUGUCAGGAUAUAGCCACAUGAGGAUCACCCAUGUGGACUAGAAGGGACAUGAGGAUCACCCAUGUAUGAA | 11.4 | 10.2 |  | 
46 | AGGAAGUAAGGAUAUGCUGCUCGUCACUUGCGUGAUGAGUAGCAGAAGGUACAUGAGGAUCACCCAUGUAAAGA | 23.7 | 20.6 |  | 
47 | ACAUUUAAUACAGGAUAUGUUAGUAUACAGUAGAUUGGUUAUUACACAACAACAGAAGGGUAGAACAUGAGGAUCACCCAUGUA |  |  | 85.1 | 55.3
48 | UUUUAACAGUCAGGAUAUGUAACGCACAACGGCGCAGAAGGGACAUGAGGAUCACCCAUGUUAUGGUUCUGGUACUAUGACGUU | 18.8 | 23.1 |  | 
49 | UAUAUGUCAGGAUAUUAGUUGUGUUAGAAUUUAUCUUCUGCUGAGAAGGGACAUGAGGAUCACCCAUGUUCCUC | 14.5 | 16 |  | 
50 | AUGCAGCCACCACAGGAUAUACGUGGAUCGACAUGAGGAUCACCCAUGUAUAUCCUAAUAAUUGCGUAGAAGGGUGGUCGGCUGG |  |  | 555 | 81.8
51 | GUAUCGUGAGGAUAUCAUGAUUGACUUUUAUUUUGUCAGCGUGAGAAGGCACAUGAGGAUCACCCAUGUGAUUA | 22.6 | 50.5 |  | 
52 | GUUUCUAUAUGUUUUAUUUAACAGUCAGAAGGUGAUAAUACGACAUGAGGAUCACCCAUGUAAUUCAAGGAUAUGAUAUUAAUC |  |  | 62.7 | 27.7
53 | GGCCGUAAUAAGGAUAUCACUAGCUUCGGCUAGUGAGAAGGUAUUACAUGAGGAUCACCCAUGUGGUCAGGCCA | 279 | 730 |  | 
54 | AUUGCUAGCGCAGGAUAUGAUGCGAAAAUUGCGUCAGAAGGGUGUAAUCUCUCAUUGCGGGAGGACAUGAGGAUCACCCAUGUC |  |  | 142 | 87
55 | GCGUACAUAUCAGGAUAUCAUUGAAUGGAUUAACUCAGUGAAUACAUGAGGAUCACCCAUGUUCUUGAGAAGGGAUUACUACGC | 21 | 96.5 |  | 
